A word on the pKi: it is the negative decadic logarithm of the Ki, by convention in mol/L. Lower therefore signals a high Ki. A word on the pIC50: it is the IC50 on a negative log10 scale, so that one unit is a factor of ten. Lower therefore signals a high IC50.

Assay [1] deals with Sodium-dependent noradrenaline transporter (Homo sapiens, UniProt P23975). In words: Displacement of [3H]nisoxetine from norepinephrine transporter.
Assay [2] concerns the target Sodium-dependent dopamine transporter (Homo sapiens, UniProt Q01959). In words: Displacement of [3H]WIN-35428 from dopamine transporter. An outline of the steps: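 Competitive radioligand binding at membrane dopamine transporter; 0.5 nM [3H]WIN35,428 final concentration. Mean ± standard error of three or four experiments, each in triplicate.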
(Displacement assays read how much labelled ligand stays bound in the presence of the test substance.)

Assay [3] deals with Sodium-dependent serotonin transporter (Homo sapiens, UniProt P31645). As to the kind of experiment: Displacement of [3H]paroxetine from serotonin transporter.
Sequence of Sodium-dependent serotonin transporter (P31645 whole entry): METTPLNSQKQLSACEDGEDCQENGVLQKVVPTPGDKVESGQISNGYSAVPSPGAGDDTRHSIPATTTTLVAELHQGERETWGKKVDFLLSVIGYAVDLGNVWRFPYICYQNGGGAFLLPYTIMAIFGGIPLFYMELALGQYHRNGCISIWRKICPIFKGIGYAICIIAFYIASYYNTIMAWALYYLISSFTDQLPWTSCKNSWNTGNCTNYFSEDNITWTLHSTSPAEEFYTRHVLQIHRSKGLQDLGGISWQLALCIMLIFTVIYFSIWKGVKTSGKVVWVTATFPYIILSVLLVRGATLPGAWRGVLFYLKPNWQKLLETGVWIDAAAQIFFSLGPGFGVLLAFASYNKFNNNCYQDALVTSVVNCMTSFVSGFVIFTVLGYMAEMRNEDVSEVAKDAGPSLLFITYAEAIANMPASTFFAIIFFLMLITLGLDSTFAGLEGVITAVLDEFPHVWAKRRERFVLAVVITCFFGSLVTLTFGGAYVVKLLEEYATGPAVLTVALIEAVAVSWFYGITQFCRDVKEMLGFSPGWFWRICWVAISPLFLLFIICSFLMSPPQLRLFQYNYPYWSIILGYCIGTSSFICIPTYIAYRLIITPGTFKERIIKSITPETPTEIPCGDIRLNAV
The nature of assay [4]: Selectivity for dopamine transporter over serotonin transporter.
The nature of assay [5]: Selectivity for dopamine transporter over norepinephrine transporter.

pIC50, pKi: −log10 of the molar value.

Sequence of Sodium-dependent dopamine transporter (Q01959 whole entry): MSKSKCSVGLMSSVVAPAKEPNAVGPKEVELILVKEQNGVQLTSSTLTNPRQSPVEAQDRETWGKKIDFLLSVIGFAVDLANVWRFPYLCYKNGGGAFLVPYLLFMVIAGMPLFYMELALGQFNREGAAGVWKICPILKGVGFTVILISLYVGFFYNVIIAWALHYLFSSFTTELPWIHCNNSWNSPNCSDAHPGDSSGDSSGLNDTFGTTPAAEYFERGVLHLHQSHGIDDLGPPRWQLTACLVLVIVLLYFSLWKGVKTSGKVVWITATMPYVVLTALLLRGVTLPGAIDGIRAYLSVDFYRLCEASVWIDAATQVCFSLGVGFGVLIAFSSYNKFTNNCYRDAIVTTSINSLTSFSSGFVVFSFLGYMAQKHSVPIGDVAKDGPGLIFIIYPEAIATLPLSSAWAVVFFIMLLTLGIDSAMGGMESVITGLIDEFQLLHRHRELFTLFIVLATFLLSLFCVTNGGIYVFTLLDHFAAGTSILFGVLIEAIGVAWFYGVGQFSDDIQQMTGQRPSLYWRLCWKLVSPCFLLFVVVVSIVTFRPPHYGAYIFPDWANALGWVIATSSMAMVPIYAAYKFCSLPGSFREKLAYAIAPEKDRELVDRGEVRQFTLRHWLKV
Sequence of Sodium-dependent noradrenaline transporter (P23975 whole entry): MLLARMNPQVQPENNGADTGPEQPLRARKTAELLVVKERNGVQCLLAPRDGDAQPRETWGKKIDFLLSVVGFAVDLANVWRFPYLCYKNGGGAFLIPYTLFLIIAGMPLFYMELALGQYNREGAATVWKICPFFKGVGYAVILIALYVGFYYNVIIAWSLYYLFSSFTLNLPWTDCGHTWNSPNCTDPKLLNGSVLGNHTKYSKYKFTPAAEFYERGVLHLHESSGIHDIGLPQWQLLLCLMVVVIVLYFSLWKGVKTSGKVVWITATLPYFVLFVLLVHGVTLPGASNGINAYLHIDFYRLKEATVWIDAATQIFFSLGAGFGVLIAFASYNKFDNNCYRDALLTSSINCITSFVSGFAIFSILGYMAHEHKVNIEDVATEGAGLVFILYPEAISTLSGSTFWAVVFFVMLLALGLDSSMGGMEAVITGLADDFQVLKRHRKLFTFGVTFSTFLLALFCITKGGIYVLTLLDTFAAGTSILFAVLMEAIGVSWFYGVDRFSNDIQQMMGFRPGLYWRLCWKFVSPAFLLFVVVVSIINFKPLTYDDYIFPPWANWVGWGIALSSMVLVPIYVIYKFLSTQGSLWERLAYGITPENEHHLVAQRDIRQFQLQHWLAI

Consider `C#C[C@H]1[C@@H](c2ccc(C)cc2)C[C@@H]2CC[C@H]1N2C`, for which the pKi is 6.82 in assay [1] and 7.27 in assay [3]. In assay [2], this compound showed a pIC50 of 7.96.

In the case of `CN1[C@H]2CC[C@@H]1[C@@H](C#Cc1ccc([N+](=O)[O-])cc1)[C@@H](c1ccc(Cl)cc1)C2`, the pKi in assay [1] is 6.64; in assay [3], 6.21. For the same compound, the Selectivity ratio in assay [4] stood at 689; in assay [5], 256. The pIC50 in assay [2] is 9.05.

Turning to `CN1[C@H]2CC[C@@H]1[C@@H](C#Cc1ccc(N)cc1)[C@@H](c1ccc(Cl)cc1)C2`, the pKi in assay [1] was 7.30; in assay [3], 7.72. The same compound gave a pIC50 in assay [2] of 8.66.

As to `Cc1ccc([C@H]2C[C@@H]3CC[C@H]([C@H]2C=C(Br)Br)N3C)cc1`, the figures for the pKi in assay [1] and in assay [3] were 8.47 and 7.41, respectively. The compound further gave a pIC50 in assay [2] of 9.64.

As to `CN1[C@H]2CC[C@@H]1[C@H](C=C(Br)Br)[C@@H](c1ccc(Cl)cc1)C2`, the pKi was 7.31 in assay [1] and 7.12 in assay [3]. The compound also gave a pIC50 in assay [2] of 8.85.

`C#C[C@H]1[C@@H](c2ccc(Cl)cc2)C[C@@H]2CC[C@H]1N2C`: the pKi was 7.12 in assay [1] and 7.74 in assay [3]. This compound also had a pIC50 in assay [2] of 8.44.

On to `CN1[C@H]2CC[C@@H]1[C@@H](c1cn(CCN3CCCCC3)nn1)[C@@H](c1ccc(Cl)cc1)C2`, for which the pKi in assay [1] is 6.37; in assay [3], 6.86. This compound gave a pIC50 in assay [2] of 8.10.

`COC(=O)[C@H]1[C@@H](c2ccccc2)C[C@@H]2CC[C@H]1N2C` showed a negative logarithm of the Ki (pKi) in assay [1] of 6.25. In addition, the pIC50 in assay [2] is 7.64.

With `CN1[C@H]2CC[C@@H]1[C@@H](c1cn(Cc3ccccc3)nn1)[C@@H](c1ccc(Cl)cc1)C2`, the figures for the pKi in assay [1] and in assay [3] were 5.59 and 6.79, respectively. The compound further had a pIC50 in assay [2] of 7.33.

`CN1[C@H]2CC[C@@H]1[C@@H](C#Cc1ccccc1)[C@@H](c1ccc(Cl)cc1)C2`: the pKi is 7.85 in assay [1] and 7.09 in assay [3]. This compound had a pIC50 in assay [2] of 9.10.

Consider `CN1[C@H]2CC[C@@H]1[C@@H](C=C(Br)Br)[C@@H](c1ccc(Cl)cc1)C2`, for which the negative logarithm of the Ki (pKi) was 8.46 in assay [1] and 8.15 in assay [3]. Besides, the pIC50 in assay [2] was 9.49.

For `Cc1ccc([C@H]2C[C@@H]3CC[C@H]([C@H]2C#Cc2ccccc2)N3C)cc1`, the figures for the pKi in assay [1] and in assay [3] were 7.51 and 6.14, respectively. In assay [2], this compound gave a pIC50 of 9.10.

`Cc1ccc([C@H]2C[C@@H]3CC[C@H]([C@@H]2C=C(Br)Br)N3C)cc1`: the pKi in assay [1] is 7.26; in assay [3], 6.60. The compound further had a pIC50 in assay [2] of 8.44.

The values are drawn from ChEMBL document CHEMBL1150295, “Synthesis and receptor binding properties of 2beta-alkynyl and 2beta-(1,2,3-triazol)substituted 3beta-(substituted phenyl)tropane derivatives” (Bioorg Med Chem, 2008).
